Test results taken from ChEMBL document CHEMBL1212762, “In vivo activity of ceftobiprole in murine skin infections due to Staphylococcus aureus and Pseudomonas aeruginosa” (Antimicrob Agents Chemother, 2010).

Legend:
Pseudomonas aeruginosa [1] = assay: Antimicrobial activity against Pseudomonas aeruginosa OC 4351 infected in immunocompromized SKH1 mouse assessed as lesion volume at 1.6 mg/kg/day, sc measured after 48 hrs postinfection (reference value: 2234 mm3); format: functional; conditions: route subcutaneous
Pseudomonas aeruginosa [2] = assay: Antimicrobial activity against Pseudomonas aeruginosa OC 4351 infected in immunocompromized SKH1 mouse assessed as lesion volume at 6.2 mg/kg/day, sc measured after 48 hrs postinfection (reference value: 2234 mm3); format: functional; conditions: route subcutaneous
Pseudomonas aeruginosa [3] = assay: Antimicrobial activity against Pseudomonas aeruginosa OC 4354 infected in immunocompromized SKH1 mouse assessed as lesion volume at 6.2 mg/kg/day, sc measured after 48 hrs postinfection (reference value: 2195 mm3); format: functional; conditions: route subcutaneous
Pseudomonas aeruginosa [4] = assay: Antimicrobial activity against Pseudomonas aeruginosa OC 4354 infected in immunocompromized SKH1 mouse assessed as lesion volume at 25 mg/kg/day, sc measured after 48 hrs postinfection (reference value: 2195 mm3); format: functional; conditions: route subcutaneous
Pseudomonas aeruginosa [5] = assay: Antimicrobial activity against Pseudomonas aeruginosa OC 4351 infected in immunocompromized SKH1 mouse assessed as log change in bacterial colony forming units at 25 mg/kg/day, sc; format: functional; conditions: route subcutaneous
Procedure, shortened: (§1)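 Female SKH1 hairless mice made neutropenic with ip cyclophosphamide (150 mg/kg 5 days and 100 mg/kg 1 day before infection). 0.2 ml s.c. Cytodex bead (0.1% vol/vol) inoculum in BHI: OC 4351 left flank, OC 4354 right flank. Drug s.c. at 1, 3, 25, 27 h postinfection. Killed at 48 h; skin homogenised in saline, plated on TSA 18 h 37°C; Δlog CFU/g versus inoculum. 5 mice/dose, run twice.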

Pseudomonas aeruginosa [6] = assay: Antimicrobial activity against Pseudomonas aeruginosa OC 4354 infected in immunocompromized SKH1 mouse assessed as log change in bacterial colony forming unit at 1.6 mg/kg/day, sc; format: functional; conditions: route subcutaneous; procedure, shortened: as §1
Pseudomonas aeruginosa [7] = assay: Antimicrobial activity against Pseudomonas aeruginosa OC 4354 infected in immunocompromized SKH1 mouse assessed as log change in bacterial colony forming unit at 100 mg/kg/day, sc; format: functional; conditions: route subcutaneous; procedure, shortened: as §1
[8] = fT>MIC in Staphylococcus aureus Smith OC 4172 infected sc dosed SKH1 mouse at 50 mg/kg, sc administered twice at 1 and 3 hrs after infection; format: functional; conditions: route subcutaneous
[9] = fT>MIC in Staphylococcus aureus OC 8525 infected sc dosed SKH1 mouse at 50 mg/kg, sc administered twice at 1 and 3 hrs after infection; format: functional; conditions: route subcutaneous
[10] = fT>MIC in Staphylococcus aureus OC 4172 infected sc dosed SKH1 mouse administered in 24 hrs dosing interval; format: functional
Procedure, shortened: (§2)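 Plasma levels came from female hairless SKH1 mice given single s.c. doses at the nape 24 h after flank s.c. infection with Cytodex beads. S. aureus work used immunocompetent mice. P. aeruginosa work used mice made neutropenic with cyclophosphamide i.p., 150 mg/kg at day −5 and 100 mg/kg at day −1. Drug assayed by HPLC with diode-array detection. Noncompartmental analysis.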

[11] = fT>MIC in Staphylococcus aureus OC 8525 infected sc dosed SKH1 mouse administered in 24 hrs dosing interval; format: functional; procedure, shortened: as §2
[12] = fT>MIC in Pseudomonas aeruginosa OC 4351 infected sc dosed SKH1 mouse administered in 24 hrs dosing interval; format: functional
[13] = fT>MIC in Pseudomonas aeruginosa OC 4354 infected sc dosed SKH1 mouse administered in 24 hrs dosing interval; format: functional; procedure, shortened: as §2
[14] = Tmax in immunocompromized SKH1 mouse skin at 50 mg/kg, sc; format: ADME, organism-based, Zone of skin; parameters: dose 50 mg/kg, route subcutaneous
Procedure, shortened: (§3)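 Female SKH1 hairless mice, immunocompetent or cyclophosphamide-neutropenic, infected s.c. with MRSA OC 8525 or P. aeruginosa OC 4354 on the Cytodex beads (left flank), sterile beads on the right. Single dose 24 h later: s.c. at the nape, or linezolid 50 mg/kg oral. Plasma and skin (DMSO homogenate) sampled over time, HPLC with diode array.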

Plasma [15] = assay: fCmax in immunocompromized SKH1 mouse plasma at 50 mg/kg, sc; format: ADME, organism-based; parameters: dose 50 mg/kg, route subcutaneous; conditions: in vivo; procedure, shortened: as §3
Zone of skin [16] = assay: fCmax in immunocompromized SKH1 mouse skin at 50 mg/kg, sc; format: ADME, organism-based; parameters: dose 50 mg/kg, route subcutaneous; conditions: in vivo; procedure, shortened: as §3
Zone of skin [17] = assay: fCmax in Staphylococcus aureus infected […] SKH1 mouse skin at 50 mg/kg, sc; format: ADME, organism-based; parameters: dose 50 mg/kg, route subcutaneous; conditions: in vivo
Plasma [18] = assay: fAUC (0-infinity) in immunocompromized SKH1 mouse plasma at 50 mg/kg, sc; format: ADME, organism-based; parameters: dose 50 mg/kg, route subcutaneous; conditions: in vivo; procedure, shortened: as §3
Zone of skin [19] = assay: fAUC (0-infinity) in Staphylococcus aureus infected immunocompromized SKH1 mouse skin at 50 mg/kg, sc; format: ADME, organism-based; parameters: dose 50 mg/kg, route subcutaneous; conditions: in vivo
[20] = Protein binding in mouse plasma; format: ADME, cell-free; conditions: read-out: PPB (converted)
Pseudomonas aeruginosa [21] = assay: Antimicrobial activity against Pseudomonas aeruginosa OC 4351 assessed as inhibition of growth by broth microdilution method; format: functional
[22] = Half life in immunocompetent SKH1 mouse plasma at 50 mg/kg, sc; format: ADME, organism-based; parameters: dose 50 mg/kg, route subcutaneous
[23] = Half life in immunocompetent SKH1 mouse skin at 50 mg/kg, sc; format: ADME, organism-based, Zone of skin; parameters: dose 50 mg/kg, route subcutaneous; procedure, shortened: as §3
[24] = Half life in Staphylococcus aureus infected immunocompetent SKH1 mouse skin at 50 mg/kg, sc; format: ADME, organism-based, Zone of skin; parameters: dose 50 mg/kg, route subcutaneous; procedure, shortened: as §3
[25] = Tmax in immunocompetent SKH1 mouse plasma at 12.5 mg/kg, sc; format: ADME, organism-based; parameters: dose 12.5 mg/kg, route subcutaneous; procedure, shortened: as §3
[26] = Tmax in immunocompetent SKH1 mouse skin at 50 mg/kg, sc; format: ADME, organism-based, Zone of skin; parameters: dose 50 mg/kg, route subcutaneous; procedure, shortened: as §3
[27] = Tmax in Staphylococcus aureus infected immunocompetent SKH1 mouse skin at 50 mg/kg, sc; format: ADME, organism-based, Zone of skin; parameters: dose 50 mg/kg, route subcutaneous; procedure, shortened: as §3
Plasma [28] = assay: fCmax in immunocompetent SKH1 mouse plasma at 50 mg/kg, sc; format: ADME, organism-based; parameters: dose 50 mg/kg, route subcutaneous; conditions: in vivo; procedure, shortened: as §3
Zone of skin [29] = assay: fCmax in immunocompetent SKH1 mouse skin at 50 mg/kg, sc; format: ADME, organism-based; parameters: dose 50 mg/kg, route subcutaneous; conditions: in vivo; procedure, shortened: as §3
Plasma [30] = assay: fAUC (0-infinity) in immunocompetent SKH1 mouse plasma at 50 mg/kg, sc; format: ADME, organism-based; parameters: dose 50 mg/kg, route subcutaneous; conditions: in vivo; procedure, shortened: as §3
Zone of skin [31] = assay: fAUC (0-infinity) in immunocompetent SKH1 mouse skin at 50 mg/kg, sc; format: ADME, organism-based; parameters: dose 50 mg/kg, route subcutaneous; conditions: in vivo; procedure, shortened: as §3
Zone of skin [32] = assay: fAUC (0-infinity) in Staphylococcus aureus infected immunocompetent SKH1 mouse skin at 50 mg/kg, sc; format: ADME, organism-based; parameters: dose 50 mg/kg, route subcutaneous; conditions: in vivo; procedure, shortened: as §3
Staphylococcus aureus [33] = assay: Antimicrobial activity against methicillin-susceptible Staphylococcus aureus Smith OC 4172 infected in SKH1 mouse assessed as log change in bacterial colony forming unit per gram of skin tissue at 25 mg/kg/day, sc (reference value: 1.6 deltalog CFU); format: functional; conditions: route subcutaneous
Procedure, shortened: (§4)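 Female hairless immunocompetent SKH1 mice were anaesthetised and injected s.c. with 0.2 ml Cytodex bead inoculum (0.1% vol/vol beads in BHI; 6.7–7.0 log10 CFU/mouse): MSSA OC 4172 in the left flank, MRSA OC 8525 in the right. Drug was given at 1, 3, 25 and 27 h post-infection. At 48 h, flank lesions were excised, weighed and homogenised in saline, then plated on TSA (18 h, 37°C). The value is Δlog CFU/g versus the inoculum, from 5 mice/dose, run twice and pooled.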

Staphylococcus aureus [34] = assay: Antimicrobial activity against methicillin-susceptible Staphylococcus aureus Smith OC 4172 infected in SKH1 mouse assessed as log change in bacterial colony forming unit per gram of skin tissue at 100 mg/kg/day, sc (reference value: 1.6 deltalog CFU); format: functional; conditions: route subcutaneous
Staphylococcus aureus [35] = assay: Antimicrobial activity against methicillin-resistant Staphylococcus aureus OC 8525 infected in SKH1 mouse assessed as log change in bacterial colony forming unit per gram of skin tissue at 1.6 mg/kg/day, sc (reference value: 0.8 deltalog CFU); format: functional; conditions: route subcutaneous; procedure, shortened: as §4

Nc1nc(/C(=N/O)C(=O)N[C@@H]2C(=O)N3C(C(=O)O)=C(/C=C4\CCN([C@@H]5CCNC5)C4=O)CS[C@H]23)ns1 [CEFTOBIPROLE]
Activity (Pseudomonas aeruginosa [1]): 1593 mm3 | Activity (Pseudomonas aeruginosa [2]): 847 mm3 | Activity (Pseudomonas aeruginosa [3]): 1028 mm3 | Activity (Pseudomonas aeruginosa [4]): 580 mm3 | deltalog10CFU (Pseudomonas aeruginosa [5]): -0.9 | deltalog10CFU (Pseudomonas aeruginosa [6]): 1.7 | deltalog10CFU (Pseudomonas aeruginosa [7]): -1.4 | fT>MIC [8]: >4 h | fT>MIC [9]: 3.3 h | fT>MIC [10]: >17% | fT>MIC [11]: 13.8% | fT>MIC [12]: 9.1% | fT>MIC [13]: 9.1% | Tmax [14]: 15 min | fCmax (Plasma [15]): 69 µg/mL | fCmax (Zone of skin [16]): 17 µg/g | fCmax (Zone of skin [17]): 9 µg/g | fAUC (Plasma [18]): 2011 µg·min/mL | fAUC (Zone of skin [19]): 704 µg·min/mL | fraction unbound [20]: 0.84 | MIC (Pseudomonas aeruginosa [21]): 4 mg/L | half-life [22]: 13 min | half-life [23]: 19 min | half-life [24]: 15 min | Tmax [25]: 7.5 min | Tmax [26]: 15 min | Tmax [27]: 15 min | fCmax (Plasma [28]): 66 µg/mL | fCmax (Zone of skin [29]): 17 µg/g | fAUC (Plasma [30]): 2336 µg·min/mL | fAUC (Zone of skin [31]): 668 µg·min/mL | fAUC (Zone of skin [32]): 652 µg·min/mL | deltalog10CFU (Staphylococcus aureus [33]): 1.5 | deltalog10CFU (Staphylococcus aureus [34]): -1.7 | deltalog10CFU (Staphylococcus aureus [35]): 0.3
